Results published in ChEMBL document CHEMBL1821604, “Anticancer activity and cDNA microarray studies of a (RS)-1,2,3,5-tetrahydro-4,1-benzoxazepine-3-yl]-6-chloro-9H-purine, and an acyclic (RS)-O,N-acetalic 6-chloro-7H-purine” (Eur J Med Chem, 2011).

Tests used:
HT-29 [1] = assay: Induction of apoptosis in human HT-29 cells assessed early apoptotic cells at IC50 after 48 hrs using annexin V-FITC staining by flow cytometry; type: functional
How it was run: (§1)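 Cells exposed 48 h to the compound at its IC₅₀ concentration, with 0.5% DMSO-only cells as control. Stained with annexin V-FITC plus propidium iodide, then flow cytometry. Gating: annexin+/PI− = early apoptotic; annexin+/PI+ = late apoptotic; PI only = dead/necrotic; double-negative = viable.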

HT-29 [2] = assay: Down regulation of CDH4 gene expression in human HT-29 cells at IC50 after 48 hrs by cDNA microarray technique relative to control; type: functional
How it was run: (§2)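 8 × 10⁶ cells exposed 48 h to compound at its IC50 concentration; total RNA isolated with trizol/chloroform and RNeasy columns including on-column DNase step; RNA quantified by OD 260/280; DMSO-treated cultures as control.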

HT-29 [3] = assay: Cell cycle arrest in human HT-29 cells assessed as accumulation at G2/M phase at IC50 after 48 hrs using […] propidium iodide staining based FACS analysis; type: functional
HT-29 [4] = assay: Down regulation of P53AIP1 gene expression in human HT-29 cells at IC50 after 48 hrs by cDNA microarray technique relative to control; type: functional
HT-29 [5] = assay: Induction of apoptosis in human HT-29 cells assessed late apoptotic cells at IC50 after 48 hrs using annexin V-FITC staining by flow cytometry; type: functional; how it was run: as §1
MCF7 [6] = assay: Induction of apoptosis in human MCF7 cells assessed viable cells at IC50 after 48 hrs using annexin V-FITC staining by flow cytometry; type: functional; how it was run: as §1
MCF7 [7] = assay: Induction of apoptosis in human MCF7 cells assessed necrotic cells at IC50 after 48 hrs using annexin V-FITC staining by flow cytometry; type: functional; how it was run: as §1
[8] = Therapeutic index, ratio of IC50 for human MCF10A cells to IC50 for human MCF7 cells; type: cell-based; settings: MCF10A cells (normal) versus MCF7 cells (cancer), read-out: Ratio IC50
How it was run: (§3)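 Each cell line grown in DMEM with 10% FBS, 37 °C, 5% CO₂. Cells seeded and allowed 24 h, then drug added in medium (≤0.1% v/v DMSO). Medium and drug renewed at day 3, cells kept 3 more days. Sulforhodamine-B read at 492 nm. IC₅₀ taken from semilog dose-response curves by linear interpolation, triplicate wells, at least twice. Index = IC₅₀ normal line / IC₅₀ cancer line.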

MCF7 [9] = assay: Down regulation of AF086546 gene expression in human MCF7 cells at IC50 after 48 hrs by cDNA microarray technique relative to control; type: functional; how it was run: as §2
[10] = Therapeutic index, ratio of IC50 for rat IEC-6 cells to IC50 for human HT-29 cells; type: cell-based; settings: IEC-6 cells (normal) versus HT-29 cells (cancer), read-out: Ratio IC50; how it was run: as §3
MCF7 [11] = assay: Down regulation of FLJ12985 gene expression in human MCF7 cells at IC50 after 48 hrs by cDNA microarray technique relative to control; type: functional
How it was run: (§4)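 Cells (8 × 10⁶) were cultured in DMEM with 10% heat-inactivated FBS at 37 °C under 5% CO₂. They were exposed for 48 h to compound at its IC₅₀, with DMSO-treated parallel cultures as controls (final DMSO ≤0.1% v/v). Total RNA was isolated by trizol/chloroform phase separation, RNeasy column cleanup and on-column DNase, then quantified by OD260/OD280. Expression was profiled by cDNA microarray relative to control.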

MCF7 [12] = assay: Cell cycle arrest in human MCF7 cells assessed as accumulation at S phase at IC50 after 48 hrs using annexin V-FITC and propidium iodide staining based FACS analysis; type: functional
HT-29 [13] = assay: Induction of apoptosis in human HT-29 cells assessed viable cells at IC50 after 48 hrs using annexin V-FITC staining by flow cytometry; type: functional; how it was run: as §1
MCF7 [14] = assay: Cell cycle arrest in human MCF7 cells assessed as accumulation at G2/M phase at IC50 after 48 hrs using annexin V-FITC and propidium iodide staining based FACS analysis; type: functional
MCF7 [15] = assay: Down regulation of GBP1 gene expression in human MCF7 cells at IC50 after 48 hrs by cDNA microarray technique relative to control; type: functional; how it was run: as §4
HT-29 [16] = assay: Cell cycle arrest in human HT-29 cells assessed as accumulation at S phase at IC50 after 48 hrs using […] propidium iodide staining based FACS analysis; type: functional
HT-29 [17] = assay: Down regulation of HAPLN3 gene expression in human HT-29 cells at IC50 after 48 hrs by cDNA microarray technique relative to control; type: functional; how it was run: as §4
MCF-10A = assay: Cytotoxicity against human MCF10A cells after 6 days by SRB colorimetric assay; type: cell-based; settings: 144 h
MCF7 [18] = assay: Cell cycle arrest in human MCF7 cells assessed as accumulation at G0/G1 phase at IC50 after 48 hrs using annexin V-FITC and propidium iodide staining based FACS analysis; type: functional
HT-29 [19] = assay: Down regulation of LIN28 gene expression in human HT-29 cells at IC50 after 48 hrs by cDNA microarray technique relative to control; type: functional; how it was run: as §4
HT-29 [20] = assay: Down regulation of CD1B gene expression in human HT-29 cells at IC50 after 48 hrs by cDNA microarray technique relative to control; type: functional; how it was run: as §2
MCF7 [21] = assay: Induction of apoptosis in human MCF7 cells assessed early apoptotic cells at IC50 after 48 hrs using annexin V-FITC staining by flow cytometry; type: functional; how it was run: as §1
HT-29 [22] = assay: Induction of apoptosis in human HT-29 cells assessed necrotic cells at IC50 after 48 hrs using annexin V-FITC staining by flow cytometry; type: functional; how it was run: as §1
MCF7 [23] = assay: Down regulation of KIF3B gene expression in human MCF7 cells at IC50 after 48 hrs by cDNA microarray technique relative to control; type: functional; how it was run: as §4
MCF7 [24] = assay: Induction of apoptosis in human MCF7 cells assessed late apoptotic cells at IC50 after 48 hrs using annexin V-FITC staining by flow cytometry; type: functional; how it was run: as §1
HT-29 [25] = assay: Cytotoxicity against human HT-29 cells after 6 days by SRB colorimetric assay; type: functional, cell-based; settings: HT-29, 144 h
[26] = Cytotoxicity against rat IEC-6 cells after 6 days by SRB colorimetric assay; type: cell-based; settings: IEC-6, 144 h
HT-29 [27] = assay: Cell cycle arrest in human HT-29 cells assessed as accumulation at G0/G1 phase at IC50 after 48 hrs using […] propidium iodide staining based FACS analysis; type: functional
HT-29 [28] = assay: Down regulation of TMED9 gene expression in human HT-29 cells at IC50 after 48 hrs by cDNA microarray technique relative to control; type: functional
HT-29 [29] = assay: Down regulation of LIR9 gene expression in human HT-29 cells at IC50 after 48 hrs by cDNA microarray technique relative to control; type: functional; how it was run: as §4
HT-29 [30] = assay: Down regulation of BAZ2A gene expression in human HT-29 cells at IC50 after 48 hrs by cDNA microarray technique relative to control; type: functional; how it was run: as §2
HT-29 [31] = assay: Down regulation of NIPSNAP3B gene expression in human HT-29 cells at IC50 after 48 hrs by cDNA microarray technique relative to control; type: functional
MCF7 [32] = assay: Upregulation of MYCN gene expression in human MCF7 cells at IC50 after 48 hrs by cDNA microarray technique relative to control; type: functional
MCF7 [33] = assay: Upregulation of ST3GAL1 gene expression in human MCF7 cells at IC50 after 48 hrs by cDNA microarray technique relative to control; type: functional

SMILES | Activity (HT-29 [1]) [%] | Activity (HT-29 [3]) [%] | Activity (HT-29 [5]) [%] | Activity (MCF7 [6]) [%] | Activity (MCF7 [7]) [%] | selectivity ratio [8] | selectivity ratio [10] | Activity (MCF7 [12]) [%] | Activity (HT-29 [13]) [%] | Activity (MCF7 [14]) [%] | fold change (FC) (MCF7 [15]) | Activity (HT-29 [16]) [%] | IC50 (MCF-10A) [µM] | Activity (MCF7 [18]) [%] | Activity (MCF7 [21]) [%] | Activity (HT-29 [22]) [%] | Activity (MCF7 [24]) [%] | IC50 (HT-29 [25]) [µM] | IC50 [26] [µM] | Activity (HT-29 [27]) [%] | other results
COC(CN(c1ccccc1CO)S(=O)(=O)c1ccccc1[N+](=O)[O-])n1cnc2ncnc(Cl)c21 (racemic) | 21.1 | 12.7 | 15.64 | 20.36 | 24.79 | 1.92 | 3.69 | 23.94 | 54.93 | 10.98 | -2.01 | 10.5 | 6.23 | 65.09 | 6.36 | 8.33 | 48.49 | 3.28 | 12.1 | 71.58 | fold change (FC) (HT-29 [2]): -2.22; fold change (FC) (HT-29 [4]): -2.06; fold change (FC) (MCF7 [9]): -2.14; fold change (FC) (MCF7 [11]): -2.11; fold change (FC) (HT-29 [17]): -2.64; fold change (FC) (HT-29 [19]): -2.02; fold change (FC) (HT-29 [20]): -2.32; fold change (FC) (MCF7 [23]): -2.14
O=C(OCC1c2ccccc2-c2ccccc21)N1CC(n2cnc3c(Cl)ncnc32)OCc2ccccc21 (racemic) | 18.07 | 14.9 | 13.63 | 5.07 | 14.85 | 3.19 | 2.99 | 22.43 | 59.69 | 13.18 | -2.02 | 14.7 | 2.14 | 64.39 | 7.27 | 8.61 | 72.81 | 3.38 | 10.1 | 74.68 | fold change (FC) (HT-29 [28]): -3.95; fold change (FC) (HT-29 [29]): -2.08; fold change (FC) (HT-29 [30]): -2.65; fold change (FC) (HT-29 [31]): -2.21; fold change (FC) (MCF7 [32]): 2.98; fold change (FC) (MCF7 [33]): 6.38
